Mdm2 MdmX PPI = inhibitors of human Mdm2-MdmX association, primary screen, cell-based, luminescence, split luciferase, SaOS-2, uHTS | Protein Mdm4 (Homo sapiens) + E3 ubiquitin-protein ligase Mdm2 (Homo sapiens), … | SaOS-2 split-luciferase Mdm2/MdmX complementation | inhibition, % at 8 µM | 3% of 330,000 active | AID 485346, 2010;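 active = inhibition of at least 50% at 8 µM in the primary screen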
Target sequence (O15151 whole entry, looked up): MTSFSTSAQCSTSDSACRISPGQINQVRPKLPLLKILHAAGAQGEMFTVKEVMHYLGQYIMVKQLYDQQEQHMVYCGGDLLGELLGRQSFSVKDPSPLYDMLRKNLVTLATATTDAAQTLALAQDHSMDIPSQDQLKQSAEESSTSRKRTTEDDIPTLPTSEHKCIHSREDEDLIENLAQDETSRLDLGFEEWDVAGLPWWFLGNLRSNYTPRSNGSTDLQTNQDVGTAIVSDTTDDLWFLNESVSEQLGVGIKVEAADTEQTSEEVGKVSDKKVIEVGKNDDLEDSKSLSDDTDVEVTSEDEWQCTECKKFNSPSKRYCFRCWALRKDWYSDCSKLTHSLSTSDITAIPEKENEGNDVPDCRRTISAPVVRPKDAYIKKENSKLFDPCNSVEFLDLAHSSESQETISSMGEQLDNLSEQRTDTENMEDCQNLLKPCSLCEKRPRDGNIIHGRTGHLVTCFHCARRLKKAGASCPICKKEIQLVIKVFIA
Target sequence (Q00987 whole entry, looked up): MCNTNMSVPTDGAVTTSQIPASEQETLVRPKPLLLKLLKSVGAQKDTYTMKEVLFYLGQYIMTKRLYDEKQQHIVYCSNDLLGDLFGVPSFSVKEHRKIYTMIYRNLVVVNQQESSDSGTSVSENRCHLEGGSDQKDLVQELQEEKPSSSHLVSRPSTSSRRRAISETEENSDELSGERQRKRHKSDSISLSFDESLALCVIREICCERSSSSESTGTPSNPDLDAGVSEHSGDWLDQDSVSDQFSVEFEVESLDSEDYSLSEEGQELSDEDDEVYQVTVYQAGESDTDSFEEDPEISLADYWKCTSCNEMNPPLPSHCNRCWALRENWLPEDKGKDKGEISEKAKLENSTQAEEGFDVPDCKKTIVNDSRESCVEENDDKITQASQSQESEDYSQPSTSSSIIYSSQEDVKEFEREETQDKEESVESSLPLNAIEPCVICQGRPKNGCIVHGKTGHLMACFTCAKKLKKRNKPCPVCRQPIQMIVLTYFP
CHOP UPR activ = activators of apoptotic CHOP UPR arm, primary screen, cell-based, CHO-CHOP luciferase reporter, luminescence, uHTS; UPR activation; percent of tunicamycin response over DMSO baseline; activation, % at 10 µM; 0.34% of 330,000 active; AID 449763, 2010;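 active = at 10 µM dose, activation of 40% or more, normalized to positive control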;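 note: 100% = tunicamycin at 10 µg/mL and 0% = DMSO alone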
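measured by = luciferase luminescence | assay system = CHO-CHOP cells, stable luciferase reporter of PERK-eIF2a-CHOP signalling | amount = 500 reporter cells seeded per well | timing = 6 h compound exposure at 37 °C after overnight seeding | controls = positive tunicamycin 10 µg/mL, negative DMSO alone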
UPR XBP1 act = activators of adaptive XBP1 UPR arm, primary screen, cell-based, CHO-XBP1 luciferase reporter, luminescence, uHTS. 0.33% of 330,000 active. activation, % at 20 µM. IRE1-XBP1 UPR activation; percent of tunicamycin response, DMSO as zero. AID 463104, 2010;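 active = versus positive control, 20 µM dose yields 30% or more activation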;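 note: 100% = tunicamycin at 10 µg/mL and 0% = DMSO only wells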
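Material – CHO cell line with stable XBP1 luciferase reporter · Buffer or medium – F12 plus 10% FBS · Compound – single point, 20 µM final compound, 1% DMSO · Schedule – 16-18 h cell attachment at 37 °C, then 6 h compound exposure · Signal – Steady-Glo luminescence read · Benchmarks – high control tunicamycin 10 µg/mL final, low control DMSO vehicle only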
Beta apoptosis = inhibitors of cytokine-induced beta cell apoptosis, primary screen, luminescence; INS-1E cytokine-induced death, ATP luminescence, 48 h; percent of positive-control rescue, neutral wells zero; protection from apoptosis, % (concentration not given with the values); 0.8% of 300,000 active; AID 435005, 2010;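 active = Every replicate reaches about 75%, or at least half do and their mean reaches it too, limit read from the data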;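 note: 0% = cytokine-treated negative control wells and 100% = positive control rescue; higher means more ATP so stronger rescue from cytokine killing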
CSC inhib = cancer stem cell viability inhibitors, primary screen, luminescence; inhibition, % at 7.5 µM; cancer stem cell-like cells viability; AID 2717, 2010; 1.1% of 300,000 active; in the data active = inhibition above about 75%; tested in HMLE shEcad cells
SKKanGAS inh = S. pyogenes SKKanGAS growth inhibitors in kanamycin, primary screen, streptokinase expression inhibitor project, SKKanGAS strain, BacTiter-Glo luminescence. AID 1662, 2009. 1.3% of 300,000 active. 6 h. inhibition, % at 7.5 µM;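 active = mean replicate score, as percent of positive control median, at least 50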;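 note: strain carries kanamycin resistance gene driven by streptokinase promoter and grows in 40 µg/ml kanamycin; loss of luminescence reflects streptokinase promoter inhibition or plain growth inhibition; 0% = median of DMSO wells and 100% = positive control at its reference dose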
Starred values were filed as active, the others as inactive; ? = inconclusive; · = no result shown. Rows were chosen to be rich in hits. Some 4.8% of all compounds tested hit in one or more screens of this group.

SMILES | Mdm2 MdmX PPI | CHOP UPR activ | UPR XBP1 act | Beta apoptosis | CSC inhib | SKKanGAS inh
O=C(Nc1nnc(C2=COCCO2)o1)c1cccc(Br)c1 | 17 | -1 | -5 | -8 | -5 | 100*
CCCn1c(NC(=O)c2ccccc2Br)nc2ccccc21 | 31 | 2 | 3 | 25 | 27 | 58*
O=C(Nc1nnc(-c2ccco2)o1)c1ccc(Cl)s1 | 18 | 0 | -3 | · | 2 | 51*
Cc1nc(-c2ccccc2)sc1C(=O)/C=C/c1ccc(Cl)cc1 | 35 | -2 | 0 | 2 | 94* | -10
CC(=O)N/N=C/c1c(C)[nH]n(-c2ccccc2)c1=O | -28 | -1 | -1 | 3 | 0 | -13
O=C(Nc1nnc(-c2ccc(Br)cc2)o1)c1cccc(N2C(=O)CCC2=O)c1 | -9 | 0 | -2 | · | 14 | 88*
Cc1nn2c(N3CCN(C(=O)c4ccco4)CC3)cc(C(C)(C)C)nc2c1-c1ccccc1 | 49 | 2 | -2 | -5 | 12 | 62*
Cc1cccc(NS(=O)(=O)c2ccc(C3CCCCC3)cc2)c1 | 33 | -1 | 3 | 64 | ? | 108*
CCc1nc(N2CCCCC2C)c2oc3ccccc3c2n1 (stereo not given) | 48 | -1 | 4 | 15 | 102* | 27
CCc1nnc(NC(=O)CSc2nnc(-c3cccnc3)n2C)s1 | -6 | -1 | -4 | -6 | 4 | -4
NC(=O)c1ccc(NC(=O)CSc2nnc(-c3cccnc3)n2Cc2ccco2)cc1 | 2 | 2 | -1 | -7 | -14 | -2
O=C(/C=C/c1ccccc1)CC(=O)c1ccccc1O | -39 | 2 | 7 | 5 | 18 | 50*
CC(=O)NC(c1cccs1)c1cc(Cl)c2ccccc2c1O (stereo not given) | 6 | -1 | -2 | -7 | 36 | ·
OCCN1CCN(CCCc2c3c(cc4c2CCC4)CCC3)CC1 | 11 | 2 | -1 | -7 | 95* | -1
CN(Cc1ccccc1)c1ncnc2sccc12 | 8 | 2 | -1 | -4 | -4 | 7
Cc1ccc(C2C(C#N)=C(N)Oc3cc(N)ccc32)cc1 (stereo not given) | 3 | -1 | 2 | 2 | 27 | -1
CC(=O)c1cccc(NC(=O)CSc2ccc(-c3ccccn3)nn2)c1 | 37 | 1 | -4 | 3 | 3 | -1
O=C(Nc1nnc(-c2cc(Cl)ccc2Cl)o1)c1ccco1 | 22 | 2 | -3 | -9 | -4 | 74*
COc1ccc(CCNC(=O)c2cc3ccccc3oc2=O)cc1 | 3 | 2 | -1 | 1 | -10 | 1
CCOc1ccc(S(=O)(=O)N2CCC(C(=O)N3CCN(c4ccccc4F)CC3)CC2)cc1C | 38 | 2 | -3 | 4 | -6 | 3
Cn1nnc(-c2ccc(OCc3ccccc3F)cc2)n1 | -133 | 1 | 3 | 5 | 20 | 53*
CNC(=O)c1cc(S(=O)(=O)Nc2ccc3c(c2)OCO3)ccc1C | 17 | 0 | -2 | -4 | -15 | 2
CN(Cc1c(F)cccc1Cl)C(=O)c1ccc(NC(=O)CC2SC(N3CCCC3)=NC2=O)cc1 (stereo not given) | 16 | -1 | 0 | · | -11 | -3
CCOC(=O)c1ccc(NC(=S)Nc2cccc(N)n2)cc1 | -26 | 8 | 4 | 2 | 25 | 58*
Cc1cccc(-c2nc(Nc3cccc(O)c3)c3ccccc3n2)c1 | 15 | 1 | 7 | -5 | 81* | 17
SMILES | Mdm2 MdmX PPI | CHOP UPR activ | UPR XBP1 act | Beta apoptosis | CSC inhib | SKKanGAS inh
O=C(Nc1ccc(C(F)(F)F)cc1)C1CCCCN1S(=O)(=O)c1ccccc1 (stereo not given) | 34 | 2 | -2 | · | · | ·
CCOc1ccccc1NC(=O)CCC(=O)Nc1ccccc1OCC | -10 | -2 | 1 | 1 | -9 | -1
CC1=NN(c2nc(-c3ccccc3)cs2)C(=O)C1 | -10 | -1 | -3 | 2 | · | 66*
CN(Cc1ccccc1)C(=O)COC(=O)CN1C(=O)c2ccccc2C1=O | 6 | 1 | 1 | 3 | 9 | ·
COc1ccc(C(=O)N/N=C/c2ccc(OC)c(CN3CCc4cc(OC)c(OC)cc4C3C)c2)cc1 (stereo not given) | 15 | 3 | -2 | 4 | -3 | 3
O=C(Nc1nc(-c2nc3ccccc3s2)cs1)C1COc2ccccc2O1 (stereo not given) | -124 | 4 | -1 | 4 | 16 | 76*
CC1(C)CC[C@]2(CO)[C@@H](O)C[C@]3(C)C(=CCC4[C@@]5(C)CC[C@H](O)C(C)(C)C5CC[C@]43C)[C@@H]2C1 (stereo not given in full) | -31 | 5 | -2 | 11 | 102* | 23
COc1ccccc1Oc1cn[nH]c1-c1ccc(OCC(=O)NN)cc1O | -23 | 2 | 1 | · | · | 50*
CCCc1nc2ccccc2c(C(=O)OCC(=O)Nc2ccc(S(=O)(=O)N3CCOCC3)cc2)c1CC | 38 | -1 | 6 | 8 | 91* | ?
CC1(C)Cc2c(cnn2-c2ccccc2)C(=O)/C1=N\NC(=O)c1ccncc1 | 19 | -1 | -1 | 0 | 10 | 7
CCOc1ccc(C(=O)CCC(=O)N2CCN(c3ccc(O)cc3)CC2)cc1 | 6 | -2 | -2 | 10 | 81* | ·
O=C1c2ccccc2NC(c2ccccc2)N1Cc1ccccc1 (stereo not given) | 7 | 0 | -1 | -1 | 4 | 2
O=C(Nc1c2c(nn1-c1ccc(F)cc1)CS(=O)(=O)C2)c1ccc(Br)o1 | -30 | -2 | -6 | 1 | -22 | -1
O=C(Cn1nc(C(F)F)cc1C1CC1)N1CCCC1 | 14 | -1 | -2 | 2 | -3 | -1
COc1cnc(-c2ccccc2)nc1Oc1ccc(C(C)(C)C)cc1 | 2 | -1 | 0 | · | 49 | 93*
O=C(CCN1C(=O)/C(=C/c2ccccc2F)SC1=S)NCCCn1ccnc1 | 0 | -1 | -5 | · | 12 | 1
CCOC(=O)c1ccc(NC(=O)NCc2cccnc2)cc1 | -20 | 2 | -1 | 101* | -3 | 15
COc1cccc(NCc2cc(=O)oc3cc(C)c(O)cc23)c1 | -18 | 1 | -3 | 4 | -10 | 99*
Cc1cc(C)n2nc(C(=O)OCC(=O)Nc3ccc(C)c(S(=O)(=O)N4CCOCC4)c3)nc2n1 | 14 | -1 | -1 | -7 | -11 | ·
Nc1ccc(N=Nc2ccccc2)c2ccccc12 | 30 | 0 | 0 | 9 | 81* | 86*
Cc1cc(-n2c(SCC(=O)NCCC3=CCCCC3)nc3n[nH]c(C)c3c2=N)ccc1Cl | 36 | 12 | 13 | 37 | 29 | 8

Screens deposited in PubChem BioAssay by several laboratories.
